{
  "source": "paper PMC6072253",
  "about": "(ACS Omega, 2018)",
  "key": {"[1]": {"conditions": "successive pKa of the acid itself; no reference given; cited from earlier work"}, "[2]": {"test": "oral pharmacokinetics in BALB/c mice", "type": "in vivo", "conditions": "50 mg/kg", "procedure,_shortened": "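Male BALB/c mice aged 8–13 weeks received a single oral dose of 50 mg/kg in 1% v/v Tween 80 + 0.5% w/v sodium CMC. Retro-orbital blood was collected into K2EDTA (n = 3/time point) at 0.25–24 h. Plasma was prepared within 30 min and stored below −60 °C. Plasma was analysed by LC-MS/MS (LLOQ 5.05 ng/mL), and parameters were derived by noncompartmental analysis.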"}, "[3]": {"test": "moisture content by loss on drying", "type": "physicochemical", "conditions": "at the end of 6 months"}, "[4]": {"test": "solubility in reaction solvents for scale-up", "type": "physicochemical"}, "Cdk-9/T1": {"molecular_target": "Cdk-9/T1 (Homo sapiens, UniProt P50750)", "sequence (P50750 whole entry)": "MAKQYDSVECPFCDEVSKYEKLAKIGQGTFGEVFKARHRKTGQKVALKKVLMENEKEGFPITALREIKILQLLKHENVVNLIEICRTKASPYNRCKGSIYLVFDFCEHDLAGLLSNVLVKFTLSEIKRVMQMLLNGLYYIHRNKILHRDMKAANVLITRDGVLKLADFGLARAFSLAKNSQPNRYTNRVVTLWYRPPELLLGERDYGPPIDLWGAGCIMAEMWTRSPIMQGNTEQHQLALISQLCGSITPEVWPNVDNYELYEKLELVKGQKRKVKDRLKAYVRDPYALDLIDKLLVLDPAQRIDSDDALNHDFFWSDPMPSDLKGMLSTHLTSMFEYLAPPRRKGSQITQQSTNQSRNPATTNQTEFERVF", "sequence (O60563 whole entry partner)": "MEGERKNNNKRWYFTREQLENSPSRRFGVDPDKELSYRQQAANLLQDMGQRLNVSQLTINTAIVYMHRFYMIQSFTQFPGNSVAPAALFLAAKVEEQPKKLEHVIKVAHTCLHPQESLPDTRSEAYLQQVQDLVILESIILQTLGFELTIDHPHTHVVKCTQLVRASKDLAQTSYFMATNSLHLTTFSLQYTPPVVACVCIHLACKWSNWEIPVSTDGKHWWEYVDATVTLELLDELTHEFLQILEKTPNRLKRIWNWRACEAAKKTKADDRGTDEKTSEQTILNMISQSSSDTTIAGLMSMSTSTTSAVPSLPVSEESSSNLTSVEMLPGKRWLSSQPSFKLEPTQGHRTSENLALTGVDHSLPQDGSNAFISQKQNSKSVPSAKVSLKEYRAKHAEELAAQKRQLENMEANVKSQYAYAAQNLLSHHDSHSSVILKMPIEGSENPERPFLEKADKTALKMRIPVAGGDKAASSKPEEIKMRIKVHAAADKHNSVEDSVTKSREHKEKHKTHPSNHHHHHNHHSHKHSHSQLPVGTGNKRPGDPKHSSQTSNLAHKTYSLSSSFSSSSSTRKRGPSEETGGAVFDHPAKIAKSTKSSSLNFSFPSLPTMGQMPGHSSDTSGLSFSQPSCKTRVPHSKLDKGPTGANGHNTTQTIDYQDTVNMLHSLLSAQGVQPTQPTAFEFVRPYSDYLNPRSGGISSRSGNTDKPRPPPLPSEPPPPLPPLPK", "test": "Cdk-9/T1 radioactive", "type": "biochemical", "conditions": "read-out: % inhibition (±SD) Cdk-9/T1, 500 nM", "procedure,_shortened": "(§1)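 Radioactive filter-binding kinase assay using 33P-ATP, run at an external kinase-profiling centre, with the test compound at 500 nM. Enzyme activity remaining was expressed as a percentage of control, and % inhibition was calculated as 100 − % enzyme activity.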"}, "Cdk-9": {"test_system": "Cdk-9", "conditions": "read-out: Cdk-9 IC50; cited from earlier work"}, "[5]": {"test": "thermodynamic equilibrium solubility in water", "type": "physicochemical", "conditions": "25 °C, 24 h", "procedure,_shortened": "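Excess solid was added to water, vortexed for 5 min, then shaken at 300 rpm and 25 °C for 24 h. After centrifugation (14 000 rpm, 10 min), the supernatant was quantified by reversed-phase C18 HPLC. Elution used a methanol/0.1% formic acid gradient with photodiode detection and a 37 °C column. Calibration covered 5–160 μg/mL.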"}, "[6]": {"test": "in vitro dissolution under sink conditions", "type": "physicochemical", "procedure,_shortened": "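Samples (1 mL) were taken at 15, 30, 60, 120, 240 and 360 min and replaced with fresh prewarmed medium. Samples were filtered (0.45 μm PVDF), diluted in methanol and quantified by HPLC. Runs were in triplicate. AUC0–t was obtained by the trapezoidal rule to the last time point.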"}, "Cdk-2/A": {"molecular_target": "Cdk-2/A (Homo sapiens, UniProt P24941)", "test": "Cdk-2/A radioactive", "type": "biochemical", "conditions": "read-out: % inhibition (±SD) Cdk-2/A, 500 nM", "procedure,_shortened": "as §1"}},
  "note": "“And” between values parts separate entries of the source, which are not always exact repeats. Equal entries are not always repeated.",
  "data": [
    {"smiles": "Nc1ccc(C(=O)O)cc1", "note": "[4-aminobenzoic acid]", "values": [
      {"measurement": "pKa values of counterions", "setting": "[1]", "result": 2.38}
    ]},
    {"smiles": "CN1CC[C@H](c2c(O)cc(O)c3c(=O)cc(/C=C/c4c(Cl)cccc4Cl)oc23)[C@H](O)C1", "note": "[IIIM-290, 2-((E)-2,6-Dichlorostyryl)-5,7-dihydroxy-8-((3S,4R)-3-hydroxy-1-methylpiperidin-4-yl)-4H-chromen-4-one]", "values": [
      {"measurement": "T1/2", "setting": "[2]", "result": 1.92, "unit": "h"},
      {"measurement": "AUC(0-t)", "setting": "[2]; male, BALB/c, mouse, plasma, po, AUC0–t", "result": 2570, "unit": "ng·h/mL"},
      {"measurement": "Cmax", "setting": "[2]; male, BALB/c, mouse, plasma, po, Cmax", "result": 656, "unit": "ng/mL"},
      {"measurement": "Tmax", "setting": "[2]; male, BALB/c, mouse, plasma, po, Tmax", "result": 1, "unit": "h"},
      {"measurement": "% moisture content", "setting": "[3]", "result": 3.5, "unit": "% w/w"},
      {"measurement": "solubility in methanol", "setting": "[4]", "result": 500, "unit": "µg/mL"},
      {"measurement": "solubility", "setting": "[4]; methanol, solubility in methanol", "result": "~500", "unit": "µg/mL"},
      {"measurement": "inhibition at 0.5 µM", "setting": "Cdk-9/T1", "result": "94 ± 0.8", "unit": "%"},
      {"measurement": "IC50", "setting": "Cdk-9", "result": 1.9, "unit": "nM"},
      {"measurement": "thermodynamic equilibrium solubility in water", "setting": "[5]", "result": "~8.6 µg/mL and 8.61 ± 1.8 µg/mL"},
      {"measurement": "% drug dissolved in HCl buffer (pH 1.2) at 30 min", "setting": "[6]; HCl buffer pH 1.2, 0.25% SLS, 30 min", "result": 83, "unit": "%"},
      {"measurement": "AUC0–t (mean ± SEM), dissolution in HCl buffer (pH 1.2)", "setting": "[6]; HCl buffer pH 1.2, 0.25% w/v SLS", "result": "2102.46 ± 80.09", "unit": "μg/mL min"},
      {"measurement": "dissolution in phosphate buffer (pH 6.8) at the end of 60 min", "setting": "[6]; phosphate buffer pH 6.8, 0.25% SLS, 60 min", "result": 63, "unit": "%"},
      {"measurement": "AUC0–t (mean ± SEM), dissolution in phosphate buffer (pH 6.8)", "setting": "[6]; phosphate buffer pH 6.8, 0.25% w/v SLS", "result": "4898.69 ± 317.03", "unit": "μg/mL min"},
      {"measurement": "AUC0–t (mean ± SEM), dissolution in water", "setting": "[6]; water, 0.25% w/v SLS", "result": "3557.23 ± 247.03", "unit": "µg·min/mL"},
      {"measurement": "dissolution in water at the end of 120 min", "setting": "[6]; water, 0.25% w/v SLS, 37 °C, 120 min", "result": 49, "unit": "% w/v"},
      {"measurement": "inhibition at 0.5 µM", "setting": "Cdk-2/A", "result": "90 ± 0.2", "unit": "%"}
    ]},
    {"smiles": "O=C(O)CC(O)(CC(=O)O)C(=O)O", "note": "[citric acid]", "values": [
      {"measurement": "pKa values of counterions", "setting": "[1]", "result": 3.73}
    ]}
  ]
}
